Assays:
Plasmodium falciparum [1] = experiment: Antimalarial activity against chloroquine-resistant Plasmodium falciparum W2 after 48 hrs by FACS analysis in presence of 10 % human serum; assay type: functional, organism-based; details: W2, 48 h
In short: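 W2 parasites grown in standard medium containing 10% human serum. Growth inhibition assay as in earlier published work, with parasite development scored by flow cytometry (FACS).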

Plasmodium falciparum [2] = experiment: Antimalarial activity against chloroquine-resistant Plasmodium falciparum Dd2 after 48 hrs; assay type: functional, organism-based; details: Dd2, 48 h
In short: (§1)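 P. falciparum asexual culture in RPMI 1640 with glucose, HEPES, hypoxanthine, 5% Albumax, bicarbonate and gentamicin, sorbitol-synchronized at ring stage when needed. DMSO stocks serially diluted twofold in medium and added to parasitized erythrocytes at 2% hematocrit. Incubation 48 h at 37 °C under 3% O2/4% CO2/93% N2. pLDH read-out with Malstat plus NBT/PES at 620 nm. Runs in duplicate on two occasions; IC50 fitted from dose–response curves.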

Plasmodium falciparum [3] = experiment: Antimalarial activity against chloroquine-sensitive Plasmodium falciparum D10 after 48 hrs; assay type: functional, organism-based; details: D10, 48 h; in short: as §1
[4] = Inhibition of beta-hematin formation assessed as equivalents of drug relative to hematin; assay type: functional
In short: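 Colorimetric assay quantifying a compound's inhibition of the conversion of hematin to beta-hematin. IC50 is expressed in equivalents of compound relative to hematin.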

| Compound | IC50 (Plasmodium falciparum [1]) [µM] | IC50 (Plasmodium falciparum [2]) [µM] | IC50 (Plasmodium falciparum [3]) [µM] | IC50 [4] |
| --- | --- | --- | --- | --- |
| C#CCOc1ccc(/C=C/C(C)=O)cc1OC | > 20 | 7.5 | 9.7 |  |
| COc1ccc(C(=O)/C=C/c2ccc(OCc3cn([C@H]4C[C@H](n5cc(C)c(=O)[nH]c5=O)O[C@@H]4CO)nn3)c(OC)c2)cc1 | 8 | 6.1 | 2.9 |  |
| COc1ccc(C(=O)/C=C/c2ccc(OCc3cn([C@H]4C[C@H](n5cc(C)c(=O)[nH]c5=O)O[C@@H]4CO)nn3)c(OC)c2)c(OC)c1 | 5.4 | 4.4 | 1.5 |  |
| COc1cc(/C=C/C(=O)c2ccc(OC)c(OC)c2OC)ccc1OCc1cn([C@H]2C[C@H](n3cc(C)c(=O)[nH]c3=O)O[C@@H]2CO)nn1 | 5.4 | 3.7 | 3.3 |  |
| COc1cc(/C=C/C(=O)c2ccc(OC)c(OC)c2OC)ccc1OCc1cn(-c2ccnc3cc(Cl)ccc23)nn1 | 0.6 | 0.4 | 0.4 | 0.2 equiv |
| COc1ccc(/C=C/C(=O)c2ccc(OCc3cn([C@H]4C[C@H](n5cc(C)c(=O)[nH]c5=O)O[C@@H]4CO)nn3)c(OC)c2)c(OC)c1 | 9 | 11.8 | 10.2 |  |
| COc1cc(C(=O)/C=C/c2ccc(OC)c(OC)c2OC)ccc1OCc1cn([C@H]2C[C@H](n3cc(C)c(=O)[nH]c3=O)O[C@@H]2CO)nn1 | 7.1 | 3.8 | 5.4 |  |
| COc1cc(C(=O)/C=C/c2ccc(Cl)cc2Cl)ccc1OCc1cn([C@H]2C[C@H](n3cc(C)c(=O)[nH]c3=O)O[C@@H]2CO)nn1 | 8.4 | 1.9 | 3.7 |  |
| COc1cc(C(=O)/C=C/c2ccc(F)cc2)ccc1OCc1cn([C@H]2C[C@H](n3cc(C)c(=O)[nH]c3=O)O[C@@H]2CO)nn1 | 6.6 | 6.1 | 7.3 |  |
| COc1cc(C(=O)/C=C/c2ccc(F)cc2F)ccc1OCc1cn([C@H]2C[C@H](n3cc(C)c(=O)[nH]c3=O)O[C@@H]2CO)nn1 | 7.1 | 4.8 | 3.9 |  |
| COc1cc(C(=O)/C=C/c2ccc(OC)c(OC)c2OC)ccc1OCc1cn(-c2ccnc3cc(Cl)ccc23)nn1 | 0.5 | 0.3 | 0.3 | 4.1 equiv |
| COc1ccc(/C=C/C(=O)/C=C/c2ccc(OCc3cn([C@H]4C[C@H](n5cc(C)c(=O)[nH]c5=O)O[C@@H]4CO)nn3)c(OC)c2)cc1 | 18.2 | 1.5 | 2.8 |  |
| COc1ccc(/C=C/C(=O)/C=C/c2ccc(OCc3cn([C@H]4C[C@H](n5cc(C)c(=O)[nH]c5=O)O[C@@H]4CO)nn3)c(OC)c2)c(OC)c1 | 14.5 | 1.2 | 1.3 |  |
| COc1cc(/C=C/C(=O)/C=C/c2ccc(OC)c(OC)c2OC)ccc1OCc1cn([C@H]2C[C@H](n3cc(C)c(=O)[nH]c3=O)O[C@@H]2CO)nn1 | 8.3 | 2.4 | 1.3 |  |
| COc1cc(/C=C/C(=O)/C=C/c2ccc(Cl)cc2Cl)ccc1OCc1cn([C@H]2C[C@H](n3cc(C)c(=O)[nH]c3=O)O[C@@H]2CO)nn1 | 9.1 | 1.7 | 1.4 |  |
| COc1cc(/C=C/C(=O)/C=C/c2ccc(F)cc2)ccc1OCc1cn([C@H]2C[C@H](n3cc(C)c(=O)[nH]c3=O)O[C@@H]2CO)nn1 |  | 2.6 | 1.7 |  |
| COc1cc(/C=C/C(=O)/C=C/c2ccc(F)cc2F)ccc1OCc1cn([C@H]2C[C@H](n3cc(C)c(=O)[nH]c3=O)O[C@@H]2CO)nn1 | 12.4 | 1.7 | 1.4 |  |
| COc1ccc(/C=C/C(=O)/C=C/c2ccc(OCc3cn(-c4ccnc5cc(Cl)ccc45)nn3)c(OC)c2)c(OC)c1 | > 20 | 6.4 | 5.1 |  |
| COc1cc(/C=C/C(=O)/C=C/c2ccc(OC)c(OC)c2OC)ccc1OCc1cn(-c2ccnc3cc(Cl)ccc23)nn1 | 18.5 | 2.1 | 2.5 |  |
| COc1cc(/C=C/C(C)=O)ccc1OCc1cn(-c2ccnc3cc(Cl)ccc23)nn1 |  | 0.7 | 0.8 |  |
| COc1ccc(/C=C/C(=O)/C=C/c2ccc(OCc3cn(-c4ccnc5cc(Cl)ccc45)nn3)c(OC)c2)cc1 | 5.3 | 2.1 | 3 |  |
| COc1cc(/C=C/C(=O)/C=C/c2ccc(Cl)cc2Cl)ccc1OCc1cn(-c2ccnc3cc(Cl)ccc23)nn1 | > 20 | 16.8 | 19 |  |
| COc1cc(/C=C/C(=O)/C=C/c2ccc(F)cc2)ccc1OCc1cn(-c2ccnc3cc(Cl)ccc23)nn1 | > 20 | 9.3 | 9.4 |  |
| COc1cc(/C=C/C(=O)/C=C/c2ccc(F)cc2F)ccc1OCc1cn(-c2ccnc3cc(Cl)ccc23)nn1 | > 20 | 6.5 | 10.2 |  |
| Clc1ccc2c(-n3cc(COc4ccccc4)nn3)ccnc2c1 |  | > 20 | > 20 |  |

| Compound | IC50 (Plasmodium falciparum [1]) [µM] | IC50 (Plasmodium falciparum [2]) [µM] | IC50 (Plasmodium falciparum [3]) [µM] | IC50 [4] |
| --- | --- | --- | --- | --- |
| COc1cc(C=O)ccc1OCc1cn(-c2ccnc3cc(Cl)ccc23)nn1 |  | > 20 | > 20 |  |
| C#CCOc1ccc(C(=O)/C=C/c2ccc(Cl)cc2Cl)cc1OC | 5 | 2.8 | 3.3 |  |
| C#CCOc1ccc(C(=O)/C=C/c2ccc(F)cc2)cc1OC | > 20 | 7.7 | 7.2 |  |
| C#CCOc1ccc(C(=O)/C=C/c2ccc(F)cc2F)cc1OC | 9.4 | 5.2 | > 20 |  |
| C#CCOc1ccc(/C=C/C(=O)/C=C/c2ccc(OC)cc2)cc1OC | > 20 | 10.7 | 11.8 |  |
| C#CCOc1ccc(/C=C/C(=O)/C=C/c2ccc(OC)cc2OC)cc1OC | 18.9 | 4 | 5.4 |  |
| C#CCOc1ccc(/C=C/C(=O)/C=C/c2ccc(OC)c(OC)c2OC)cc1OC | 9.2 | 1.4 | 0.9 |  |
| C#CCOc1ccc(/C=C/C(=O)/C=C/c2ccc(Cl)cc2Cl)cc1OC | > 20 | 9 | 9.2 |  |
| C#CCOc1ccc(/C=C/C(=O)/C=C/c2ccc(F)cc2)cc1OC | 21.5 | 6.5 | 9.8 |  |
| C#CCOc1ccc(/C=C/C(=O)/C=C/c2ccc(F)cc2F)cc1OC | > 20 | 9.3 | 11.9 |  |
| COc1ccc(C(=O)/C=C/c2ccc(OCc3cn(-c4ccnc5cc(Cl)ccc45)nn3)c(OC)c2)cc1 | 5 | 2.2 | 0.6 |  |
| COc1ccc(C(=O)/C=C/c2ccc(OCc3cn(-c4ccnc5cc(Cl)ccc45)nn3)c(OC)c2)c(OC)c1 | 0.09 | 0.07 | 0.04 | 1.6 equiv |
| COc1ccc(/C=C/C(=O)c2ccc(OCc3cn(-c4ccnc5cc(Cl)ccc45)nn3)c(OC)c2)c(OC)c1 | 6.6 | 11.7 | 5.2 | Not Active |
| COc1cc(C(=O)/C=C/c2ccc(Cl)cc2Cl)ccc1OCc1cn(-c2ccnc3cc(Cl)ccc23)nn1 | 11.5 | 1.9 | 6 |  |
| COc1cc(C(=O)/C=C/c2ccc(F)cc2)ccc1OCc1cn(-c2ccnc3cc(Cl)ccc23)nn1 | 6.9 | 1.6 | 7.4 | 4.8 equiv |
| COc1cc(C(=O)/C=C/c2ccc(F)cc2F)ccc1OCc1cn(-c2ccnc3cc(Cl)ccc23)nn1 | 10.6 | 2.1 | 4.1 | 1.6 equiv |
| COc1cc(/C=C/C(C)=O)ccc1OCc1cn([C@H]2C[C@H](n3cc(C)c(=O)[nH]c3=O)O[C@@H]2CO)nn1 |  | 16.4 | 12 |  |
| [N-]=[N+]=Nc1ccnc2cc(Cl)ccc12 | > 20 | > 20 | > 20 |  |
| C#CCOc1ccc(/C=C/C(=O)c2ccc(OC)cc2OC)cc1OC |  | 4.3 |  | 0.5 equiv |
| C#CCOc1ccc(/C=C/C(=O)c2ccc(OC)cc2)cc1OC |  | 13.5 |  |  |
| C#CCOc1ccc(/C=C/C(=O)c2ccc(OC)c(OC)c2OC)cc1OC |  | 2.8 |  |  |
| C#CCOc1ccc(C(=O)/C=C/c2ccc(OC)c(OC)c2OC)cc1OC |  | 2.4 |  |  |
| C#CCOc1ccc(C(=O)/C=C/c2ccc(OC)cc2OC)cc1OC |  | 14.5 | > 20 |  |
| CCN(CC)CCCC(C)Nc1ccnc2cc(Cl)ccc12 (stereo unspecified) [CHLOROQUINE] |  |  |  | 1.91 equiv |
| Cc1cn([C@H]2C[C@H](N=[N+]=[N-])[C@@H](CO)O2)c(=O)[nH]c1=O [ZIDOVUDINE] | > 20 | > 20 | > 20 |  |

Source: ChEMBL document CHEMBL1287748, “Design, synthesis and in vitro antimalarial evaluation of triazole-linked chalcone and dienone hybrid compounds” (Bioorg Med Chem, 2010)
